Bioassay records as filed in PubChem.
FXIa inh: factor XIa (human) inhibition | 220,000 tested, 0.14% active | P03951 | purified FXIa, Boc-Glu-Ala-Arg-AMC fluorogenic substrate | inhibition, % at 5 µM;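 active means inhibition of at least 40%; inactive means inhibition below 40%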;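 further: fluorescence of freed AMC excited at 355 nm; 0% = enzyme without compound and 100% = no enzyme blank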
Target sequence (P03951 19-387 limits assumed): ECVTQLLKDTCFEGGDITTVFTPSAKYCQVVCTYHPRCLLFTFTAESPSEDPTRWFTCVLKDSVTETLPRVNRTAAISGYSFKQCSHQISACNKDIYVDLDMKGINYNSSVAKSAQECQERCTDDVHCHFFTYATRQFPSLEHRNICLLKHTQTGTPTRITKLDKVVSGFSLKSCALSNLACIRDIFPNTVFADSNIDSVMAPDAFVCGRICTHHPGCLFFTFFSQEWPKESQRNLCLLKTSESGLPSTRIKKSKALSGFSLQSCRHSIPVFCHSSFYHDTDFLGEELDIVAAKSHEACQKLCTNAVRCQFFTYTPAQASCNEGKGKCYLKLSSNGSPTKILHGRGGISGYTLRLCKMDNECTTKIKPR
Target sequence (P03951 388-625 limits assumed): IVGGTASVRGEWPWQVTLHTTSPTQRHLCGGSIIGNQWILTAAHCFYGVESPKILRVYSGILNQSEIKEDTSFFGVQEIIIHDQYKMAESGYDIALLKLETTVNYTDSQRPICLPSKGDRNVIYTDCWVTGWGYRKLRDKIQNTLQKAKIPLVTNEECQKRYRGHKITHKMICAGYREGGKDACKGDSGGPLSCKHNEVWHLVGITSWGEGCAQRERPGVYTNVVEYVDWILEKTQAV
thrombin 1536: inhibitors of human thrombin. P00734. alpha-thrombin, Boc-VPR-AMC fluorogenic substrate cleavage. inhibition, % at 5 µM. 220,000 tested, 0.26% active;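 active means inhibition at or above 40%; inactive means inhibition below 40%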;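 further: 0% = enzyme with no compound and 100% = wells without enzyme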
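System – human alpha-thrombin protein · Reagent – Boc-VPR-AMC substrate, 15 µM final · Compound – 5 µM single dose in 0.2% DMSO · Schedule – reaction at room temperature · Technique – AMC fluorescence at 355 nm excitation and 460 nm emission · Read-out basis – % inhibition relative to enzyme controls and enzyme-free blanks · Control set – no-compound enzyme wells and no-enzyme blanks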
FXIIa inh: blocks human coagulation factor XIIa protease activity; 220,000 tested, 0.3% active; purified FXIIa, Boc-QGR-AMC fluorogenic substrate, 2 h; P00748; inhibition, % at 5 µM; AID 800; in the data active means inhibition above about 40%;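 further: 0% = enzyme with no compound and 100% = blank without enzyme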
Redox H2O2 prof: compounds producing H2O2 with reducing agent – biochemical, NIH compound library profiling, artefact control for MLSCN library redox annotation, primary screen. DTT-dependent redox cycling H2O2, phenol red/HRP absorbance; 100% = 100 µM peroxide control, 0% = buffer. activation, % at 10 µM. 200,000 tested, 0.03% active;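 active means activation of at least 50% relative to the plate's high and low controls in the primary single-dose screen; inactive means activation below 50%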;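 further: compound incubated with DTT at 0.8 mM final as the reducing agent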
S1P3 antagonist: S1P3 (human) receptor antagonism; Q99500; CHO S1P3 NFAT-BLA reporter, FRET fluorescence, antagonist mode; inhibition, % at 4.98 µM; 170,000 tested, 0.27% active;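 active means inhibition above the plate cutoff, the mean inhibition of test wells on that plate plus 3 SD, cut at about 28% in these data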;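 further: cells challenged with S1P at its EC80 of 0.8 µM; blue over green emission ratio from cleaved BLA substrate after 4 h stimulation; 0% = S1P-stimulated wells and 100% = unstimulated DMSO-only wells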
hK5 inh: kallikrein 5 (human) inhibition. Q9Y337. recombinant hK5, fluorogenic AMC substrate cleavage. inhibition, % at 5 µM. 210,000 tested, 0.59% active;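 active means inhibition of 40% or more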;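 further: 0% = enzyme controls without compound and 100% = no-enzyme blanks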
The depositor's hits bear a star. Shown are actives, neighbours in structure and some others; about 1.2% of the full set was active somewhere.

For O=C(NN=C1CCCC1)c1ccccc1OCc1ccc(Cl)cc1 the results were FXIa inh 52*, thrombin 1536 33, FXIIa inh 28, Redox H2O2 prof 0, S1P3 antagonist 0 and hK5 inh 38.
Cn1c(=O)c2c(nc(SCCN3CCOCC3)n2Cc2ccc(F)cc2)n(C)c1=O was read as FXIa inh 16, thrombin 1536 10, FXIIa inh 6, Redox H2O2 prof 2, S1P3 antagonist -22 and hK5 inh 52*.
`COC(=O)c1ccccc1NC(=O)C1CC(=O)N(c2ccc(C)c(C)c2)C1` (stereo not drawn) gave FXIa inh 1, thrombin 1536 1, FXIIa inh 10, Redox H2O2 prof 0 and hK5 inh -26.
`O=C(O)c1cn(Cc2ccccc2)nc1-c1cccnc1` gave FXIa inh -7, thrombin 1536 9, FXIIa inh 5, Redox H2O2 prof 0, S1P3 antagonist 12 and hK5 inh -4.
For COC(=O)c1cccc(NC(=O)NC(=O)c2ccc(Cl)cc2)c1 the results were FXIa inh 11, thrombin 1536 12, FXIIa inh 24, S1P3 antagonist -9 and hK5 inh 70*.
`Oc1c(Cl)cc(Cl)cc1/C=C/c1ccc2cccc(O)c2n1` gave FXIa inh 2, thrombin 1536 1, Redox H2O2 prof 0, S1P3 antagonist 7 and hK5 inh -2.
CCOc1ccc(CSCCNC(=S)Nc2ccccc2)cc1 was read as FXIa inh 1, thrombin 1536 20, FXIIa inh -6, Redox H2O2 prof 0, S1P3 antagonist 1 and hK5 inh 51*.
N#C/C(=C\c1ccc(-c2ccc([N+](=O)[O-])cc2Br)o1)C(=O)N1CCN(c2ccccc2)CC1 was read as FXIa inh 5, thrombin 1536 -9, FXIIa inh 5, Redox H2O2 prof 1, S1P3 antagonist -1 and hK5 inh 6.
For Cc1c(Cl)cnc(NC(=O)COC(=O)CCC(=O)c2cccs2)c1Cl the results were FXIa inh 14, thrombin 1536 55*, FXIIa inh 6, Redox H2O2 prof 0, S1P3 antagonist -24 and hK5 inh -7.
COc1cc(CCCN2C(=S)NC[C@@H]2CC2CCCCC2)cc(OC)c1OC was read as FXIa inh -1, thrombin 1536 -7, FXIIa inh 3 and hK5 inh -3.
For Cc1cccc(N(C(=O)Nc2ccc(Cl)cc2)C2=NCC(C)S2)n1 (stereo not drawn) the results were FXIa inh 5, thrombin 1536 0, FXIIa inh 13, Redox H2O2 prof 0 and S1P3 antagonist 4.
Screening NNC(=O)CCc1ccc(S(=O)(=O)N2CCOCC2)cc1 returned FXIa inh -1, thrombin 1536 -11, FXIIa inh 5, Redox H2O2 prof 0, S1P3 antagonist -14 and hK5 inh 1.
O=C(O)/C=C/C(=O)Nc1cccnc1 was read as FXIa inh 16, thrombin 1536 31, FXIIa inh 11, Redox H2O2 prof 0, S1P3 antagonist -9 and hK5 inh 72*.
Screening CSc1nc(-c2ccc(Cl)cc2)nn1C(=O)c1ccccc1 returned FXIa inh 23, thrombin 1536 29, FXIIa inh 17, Redox H2O2 prof 0, S1P3 antagonist -14 and hK5 inh 63*.
Screening O=C(CN1CCC(n2cnc3cc(F)ccc32)CC1)Nc1ccccc1Br returned FXIa inh 4, thrombin 1536 -9, FXIIa inh 7, Redox H2O2 prof 0, S1P3 antagonist -5 and hK5 inh 6.
`COc1cccc(/C=N/n2c(N)c(S(=O)(=O)c3cccs3)c3nc4ccccc4nc32)c1OC` gave FXIa inh 4, thrombin 1536 18, FXIIa inh 44*, Redox H2O2 prof -3 and hK5 inh 9.
Screening CC(Oc1ccc(Cl)cc1Cl)C(=O)NCCCN1CCOCC1 (stereo not drawn) returned FXIa inh 4, thrombin 1536 1, FXIIa inh 12, Redox H2O2 prof -1, S1P3 antagonist 99* and hK5 inh 8.
Screening O=C(N/N=C/c1cccc(F)c1)c1c(O)c2ccccc2[nH]c1=O returned FXIa inh -14, thrombin 1536 45*, FXIIa inh -4, Redox H2O2 prof 0, S1P3 antagonist -6 and hK5 inh 17.
For CN1COc2ccc3ccccc3c2C1 the results were FXIa inh 0, thrombin 1536 0, FXIIa inh 3, Redox H2O2 prof 0, S1P3 antagonist -20 and hK5 inh -18.
For C1=C(c2ccccc2)CCN(c2nc3ccccc3n3cnnc23)C1 the results were FXIa inh -1, thrombin 1536 -6, FXIIa inh 4, Redox H2O2 prof -1, S1P3 antagonist -12 and hK5 inh 41*.
Cc1ccc(S(=O)(=O)Nc2cccnc2Oc2ccc(Cl)cc2)cc1 was read as FXIa inh 17, thrombin 1536 47*, FXIIa inh 44*, S1P3 antagonist 6 and hK5 inh 28.
For COC(=O)c1cccc(NC(=O)Nc2ccc(Cl)cc2)c1 the results were FXIa inh 2, thrombin 1536 -6, FXIIa inh 1, S1P3 antagonist -6 and hK5 inh 12.
Screening CCOC(=O)c1cc(C#N)c(N2CCN(C(=O)c3cccc(C(F)(F)F)c3)CC2)nc1C(F)(F)F returned FXIa inh 8, thrombin 1536 1, FXIIa inh 8, S1P3 antagonist 3 and hK5 inh 5.
Screening COc1ccc(CC(=O)N2CCC(c3ccccc3)C2)cc1 (stereo not drawn) returned FXIa inh -3, thrombin 1536 -3, FXIIa inh 6, Redox H2O2 prof 0, S1P3 antagonist -3 and hK5 inh -1.
O=C(Oc1ccc2c(=O)c(Cl)coc2c1)c1cccnc1 was read as FXIa inh 66*, thrombin 1536 23, FXIIa inh 30, Redox H2O2 prof 0 and hK5 inh -10.
For CCCc1nc2c(nnn2Cc2ccccc2Cl)c(=O)[nH]1 the results were FXIa inh -10, thrombin 1536 -4, FXIIa inh 3, Redox H2O2 prof -1, S1P3 antagonist -23 and hK5 inh -8.
COc1cccc(C(=O)C2CCCN(C(=O)CCC3=NNC(=O)CC3)C2)c1 (stereo not drawn) was read as FXIa inh -3, thrombin 1536 -7, FXIIa inh 4, Redox H2O2 prof -1, S1P3 antagonist -13 and hK5 inh -5.
Screening O=S(=O)(c1cccs1)N1CCN(CC(O)COC2CCCc3ccccc32)CC1 (stereo not drawn) returned FXIa inh 2, thrombin 1536 -6, FXIIa inh 12, Redox H2O2 prof 2, S1P3 antagonist 100* and hK5 inh -20.
